# From ChEMBL document CHEMBL3864172, “New Peptidomimetic Boronates for Selective Inhibition of the Chymotrypsin-like Activity of the 26S Proteasome” (ACS Med Chem Lett, 2016)
# Calls of active or inactive are those of the source. The rule behind the calls is not given here.
# How the values were obtained:
# [1] = (§1) Cytotoxicity against human WE68 cells harboring wild type p53 assessed as reduction in cell viability after 48 hrs by 7AAD-staining based FACS analysis; assay type: functional; conditions: WE68, 48 h, read-out: LD50 (the source's name)
# Outline: (§2)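 Cells were exposed for 48 h to compound titrations from 0 to 5000 nM. Cell death was read out by 7AAD staining, and the LD50 was taken from dose-response curves. n=3.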
# WE68 = assay: as §1; assay type: functional; outline: as §2
# MCF7 [2] = assay: Inhibition of 26S proteasome in human MCF7 cells assessed as accumulation of high molecular weight polyubiquitin-conjugated proteins at 35 nM after 4 hrs by Western blot analysis; assay type: cell-based
# Oryctolagus cuniculus = species on record: Oryctolagus cuniculus; assay: Selectivity ratio of IC50 for caspase like activity of rabbit 20S proteasome to IC50 for chymotrypsin like activity of rabbit 20S proteasome
# MDA-MB-468 [3] = assay: Inhibition of 26S proteasome in human MDA-MB-468 cells assessed as accumulation of high molecular weight polyubiquitin-conjugated proteins at 35 nM after 4 hrs by Western blot analysis; assay type: cell-based
# [4] = (§3) Cytotoxicity against human KGN cells harboring wild type p53 assessed as reduction in cell viability after 48 hrs by 7AAD-staining based FACS analysis; assay type: functional; conditions: read-out: LD50 (the source's name); outline: as §2
# KGN = assay: as §3; assay type: functional; outline: as §2
# [5] = Selectivity ratio of LD50 for human SKOV3 cells to LD50 for human KGN cells; assay type: functional
# U-266 [6] = assay: Selectivity ratio of LD50 for human U266 cells to LD50 for human NCI-H929 cells; assay type: functional
# [7] = Cytotoxicity against human MCF10A cells harboring wild type p53 assessed as reduction in cell viability after 48 hrs by 7AAD-staining based FACS analysis; assay type: toxicity, MCF-10A; conditions: for CC50 at 48 h: MCF10A cells harboring wild type p53, read-out: LD50; for Activity: mcf-10a, 48 h; outline: as §2
# [8] = (§4) Cytotoxicity against human RD-ES cells harboring p53 mutant assessed as reduction in cell viability after 48 hrs by 7AAD-staining based FACS analysis; assay type: functional; conditions: read-out: LD50 (the source's name); outline: as §2
# RD-ES = assay: as §4; assay type: functional; outline: as §2
# [9] = Cytotoxicity against human LCL cells harboring wild type p53 assessed as reduction in cell viability after 48 hrs by 7AAD-staining based FACS analysis; assay type: toxicity; conditions: for CC50 at 48 h: LCL cells harboring wild type p53, read-out: LD50; for Activity: lcl, 48 h; outline: as §2
# [10] = Inhibition of trypsin like activity of rabbit 20S proteasome using Bz-Val-Gly-Arg-AMC as substrate preincubated for 15 mins followed by substrate addition measured after 2 hrs by fluorescence-based assay; set-up: species or system Oryctolagus cuniculus
# [11] = Inhibition of caspase like activity of rabbit 20S proteasome using Ac-nLPnLD-AMC as substrate preincubated for 15 mins followed by substrate addition measured after 2 hrs by fluorescence-based assay; set-up: species or system Oryctolagus cuniculus
# [12] = (§5) Cytotoxicity against human MDA-MB-468 cells harboring mutant p53 assessed as reduction in cell viability after 48 hrs by 7AAD-staining based FACS analysis; assay type: functional; conditions: MDA-MB-468, 48 h, read-out: LD50 (the source's name); outline: as §2
# MDA-MB-468 [13] = assay: as §5; assay type: functional; outline: as §2
# SK-OV-3 = assay: (§6) Cytotoxicity against p53 deficient human SKOV3 cells assessed as reduction in cell viability after 48 hrs by 7AAD-staining based FACS analysis; assay type: functional; outline: as §2
# [14] = as §6; assay type: functional; conditions: SK-OV-3, 48 h, read-out: LD50 (the source's name); outline: as §2
# [15] = Inhibition of chymotrypsin like activity of rabbit 20S proteasome using Suc-Leu-Leu-Val-Tyr-AMC as substrate preincubated for 15 mins followed by substrate addition measured after 2 hrs by fluorescence-based assay; set-up: species or system Oryctolagus cuniculus
# [16] = Cytotoxicity against human IMR90 cells harboring wild type p53 assessed as reduction in cell viability after 48 hrs by 7AAD-staining based FACS analysis; assay type: toxicity, IMR-90; conditions: for CC50 at 48 h: IMR90 cells harboring wild type p53, read-out: LD50; for Activity: imr-90, 48 h; outline: as §2
# [17] = biological target: T1, Proteasome subunit beta type-8 (Mus musculus, UniProt P28063); assay: Inhibition of chymotrypsin like activity of mouse spleen 20S proteasome beta5i subunit using Suc-Leu-Leu-Val-Tyr-AMC as substrate preincubated for 15 mins followed by substrate addition measured after 2 hrs by fluorescence-based assay
# T1 sequence (P28063 whole entry): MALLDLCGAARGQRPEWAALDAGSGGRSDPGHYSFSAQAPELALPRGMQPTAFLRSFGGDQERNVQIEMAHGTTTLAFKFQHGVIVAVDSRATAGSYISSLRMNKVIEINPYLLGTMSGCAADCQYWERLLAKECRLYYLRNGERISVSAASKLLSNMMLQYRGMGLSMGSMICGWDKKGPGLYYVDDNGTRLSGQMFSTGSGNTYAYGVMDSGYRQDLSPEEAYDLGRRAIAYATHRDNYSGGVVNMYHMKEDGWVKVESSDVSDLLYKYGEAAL
# [18] = (§7) Cytotoxicity against human MCF7 cells harboring wild type p53 assessed as reduction in cell viability after 48 hrs by 7AAD-staining based FACS analysis; assay type: functional; conditions: MCF7, 48 h, read-out: LD50 (the source's name); outline: as §2
# MCF7 [19] = assay: as §7; assay type: functional; outline: as §2
# [20] = Inhibition of bovine alpha chymotrypsin using Ala-Ala-Phe-7-AMC as substrate measured for 10 mins by spectrophotometric analysis; set-up: species or system Bos taurus
# Outline: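 Enzyme was bovine α-chymotrypsin. Compounds were tested up to a top concentration of 25000 nM. Ki values are the mean of three separate experiments, with variation between experiments below ±10%.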
# U-266 [21] = assay: (§8) Cytotoxicity against human U266 cells harboring mutant p53 assessed as reduction in cell viability after 48 hrs by 7AAD-staining based FACS analysis; assay type: functional; outline: as §2
# [22] = as §8; assay type: functional; conditions: U-266, 48 h, read-out: LD50 (the source's name); outline: as §2
# [23] = Cytotoxicity against HNDF cells harboring wild type p53 assessed as reduction in cell viability after 48 hrs by 7AAD-staining based FACS analysis; assay type: toxicity; conditions: human; for CC50 at 48 h: HNDF cells harboring wild type p53, read-out: LD50; for Activity: hndf, 48 h; outline: as §2
# [24] = (§9) Cytotoxicity against human NCI-H929 cells harboring wild type p53 assessed as reduction in cell viability after 48 hrs by 7AAD-staining based FACS analysis; assay type: functional; conditions: NCI-H929, 48 h, read-out: LD50 (the source's name); outline: as §2
# NCI-H929 = assay: as §9; assay type: functional; outline: as §2
# [25] = Terminal half life in human plasma at 20 mg/m2 iv, administered for 2 to 10 mins after dexamethasone addition by LC-MS/MS analysis; assay type: ADME, cell-free; conditions: read-out: beta t1/2
# [26] = Inhibition of chymotrypsin like activity of rabbit 20S proteasome using Suc-LLVY-AMC as substrate preincubated for 15 mins followed by substrate addition measured after 2 hrs by microplate-fluorometric analysis; set-up: species or system Oryctolagus cuniculus
SMILES,CC50 [1],Polyubiquitin-conjugate accumulation (MCF7 [2]),Ratio IC50 (Oryctolagus cuniculus),polyubiquitin accumulation (active/inactive) (MDA-MB-468 [3]),CC50 [4],CC50 at 48 h [7],CC50 [8],CC50 at 48 h [9],IC50 [10],IC50 [11],CC50 [12],CC50 [14],IC50 [15],CC50 at 48 h [16],IC50 [17],CC50 [18],Ki [20],CC50 [22],CC50 at 48 h [23],CC50 [24],also measured
C=CCOc1ccc(CCC(=O)c2ccc(C(=O)N[C@@H](Cc3ccc(OCC=C)cc3)C(=O)N[C@@H](CC(C)C)B3O[C@@H]4C[C@@H]5C[C@@H](C5(C)C)[C@]4(C)O3)[nH]2)cc1,65 nM,Active,200,Active,180 nM,9000 nM,65 nM,90 nM,> 25000 nM,4180 nM,50 nM,1500 nM,20.9 nM,150 nM,483 nM,3000 nM,> 25000 nM,29 nM,1080 nM,9 nM,Activity (WE68): Dose-dependent effect; Activity (KGN): Dose-dependent effect; Selectivity ratio [5]: 5; Selectivity ratio (U-266 [6]): 2; Activity [7]: Dose-dependent effect; Activity (RD-ES): Dose-dependent effect; Activity [9]: Dose-dependent effect; Activity (MDA-MB-468 [13]): Dose-dependent effect; Activity (SK-OV-3): Dose-dependent effect; Activity [16]: Dose-dependent effect; Activity (MCF7 [19]): Dose-dependent effect; Activity (U-266 [21]): Dose-dependent effect; Activity [23]: Dose-dependent effect; Activity (NCI-H929): Dose-dependent effect
CC(C)C[C@H](NC(=O)[C@H](CCc1ccccc1)NC(=O)CN1CCOCC1)C(=O)N[C@@H](Cc1ccccc1)C(=O)N[C@@H](CC(C)C)C(=O)[C@@]1(C)CO1 [CARFILZOMIB],80 nM,Active,,Active,450 nM,320 nM,43 nM,30 nM,> 25000 nM,> 25000 nM,330 nM,320 nM,23.1 nM,130 nM,,4500 nM,> 25000 nM,60 nM,350 nM,,half-life [25]: 5 to 20 min
CC[C@H](C)[C@H](NC(=O)[C@H](CCCCN=[N+]=[N-])NC(=O)OCc1ccccc1)C(=O)N[C@@H](Cc1ccccc1)B1O[C@@H]2C[C@@H]3C[C@@H](C3(C)C)[C@]2(C)O1,14 nM,,117,,48 nM,1250 nM,33 nM,,> 25000 nM,2450 nM,24 nM,46 nM,21 nM,8 nM,13.8 nM,79 nM,7130 nM,14 nM,60 nM,12 nM,Activity (WE68): Dose-dependent effect; Activity (KGN): Dose-dependent effect; Activity [7]: Dose-dependent effect; Activity (RD-ES): Dose-dependent effect; Activity [9]: Dose-dependent effect; Activity (MDA-MB-468 [13]): Dose-dependent effect; Activity (SK-OV-3): Dose-dependent effect; Activity [16]: Dose-dependent effect; Activity (MCF7 [19]): Dose-dependent effect; Activity (U-266 [21]): Dose-dependent effect; Activity [23]: Dose-dependent effect; Activity (NCI-H929): Dose-dependent effect
C#CCOc1ccc(C[C@@H](C=O)NC(=O)[C@@H](NC(=O)[C@H](CCCCN=[N+]=[N-])NC(=O)OCc2ccccc2)[C@H](C)CC)cc1,,,,,,,,,,,,,,,,,,,,,IC50 [26]: 21 nM
CC[C@H](C)[C@H](NC(=O)[C@H](CCCCN=[N+]=[N-])NC(=O)OCc1ccccc1)C(=O)N[C@@H](CC(C)C)B1O[C@@H]2C[C@@H]3C[C@@H](C3(C)C)[C@]2(C)O1,35 nM,Active,113,Active,65 nM,5000 nM,35 nM,30 nM,> 25000 nM,1600 nM,30 nM,370 nM,14.1 nM,200 nM,118 nM,1500 nM,> 25000 nM,15 nM,500 nM,6.4 nM,Activity (WE68): Dose-dependent effect; Activity (KGN): Dose-dependent effect; Selectivity ratio [5]: 5; Selectivity ratio (U-266 [6]): 2; Activity [7]: Dose-dependent effect; Activity (RD-ES): Dose-dependent effect; Activity [9]: Dose-dependent effect; Activity (MDA-MB-468 [13]): Dose-dependent effect; Activity (SK-OV-3): Dose-dependent effect; Activity [16]: Dose-dependent effect; Activity (MCF7 [19]): Dose-dependent effect; Activity (U-266 [21]): Dose-dependent effect; Activity [23]: Dose-dependent effect; Activity (NCI-H929): Dose-dependent effect
C=CCOc1ccc(CCC(=O)c2ccc(C(=O)N[C@@H](Cc3ccc(OCC=C)cc3)C(=O)N[C@@H](Cc3ccccc3)B3O[C@@H]4C[C@@H]5C[C@@H](C5(C)C)[C@]4(C)O3)[nH]2)cc1,,,32.1,,,,,,> 25000 nM,3340 nM,,,104 nM,,113 nM,,1310 nM,,,,
CC(C)C[C@H](NC(=O)[C@H](Cc1ccccc1)NC(=O)c1cnccn1)B(O)O [BORTEZOMIB],100 nM,Active,,Active,180 nM,1500 nM,40 nM,20 nM,> 25000 nM,108 nM,37 nM,1600 nM,34.6 nM,130 nM,16.8 nM,9800 nM,1820 nM,18 nM,480 nM,6.6 nM,
